Rows were chosen to be rich in hits. Some 1.4% of all compounds tested hit in one or more screens of this group.
mABHD4 FP – ABHD4 inhibitors, primary screen, biochemical, fluorescence polarization, mouse | 370,000 compounds, 0.54% hits | purified mABHD4, FP-Rh probe fluorescence polarization | inhibition, % at 8.92 µM;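 active means inhibition exceeding the mean over every tested compound plus 3 SD, cut at about 30% in these data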
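Assay system: wild-type mouse ABHD4 protein; compound: single nominal dose of 8.92 µM, 0.89% DMSO final; schedule: 45 min + 60 min at 25 °C; measured by: FP readout, ex 525 nm / em 598 nm; evaluation: % inhibition of FP-Rh probe binding versus controls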
RBBP9 inhibitor – human RBBP9 inhibitors, primary screen, biochemical, fluorescence polarization, FP-Rh probe, HTS; Serine hydrolase RBBP9 (Homo sapiens), O75884; recombinant RBBP9; inhibition, % at 7.94 µM; 220,000 compounds, 0.2% hits;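 active means inhibition above the campaign mean of all tested compounds plus 3 SD, cut at about 14% in these data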
Target sequence (O75884 whole entry, looked up): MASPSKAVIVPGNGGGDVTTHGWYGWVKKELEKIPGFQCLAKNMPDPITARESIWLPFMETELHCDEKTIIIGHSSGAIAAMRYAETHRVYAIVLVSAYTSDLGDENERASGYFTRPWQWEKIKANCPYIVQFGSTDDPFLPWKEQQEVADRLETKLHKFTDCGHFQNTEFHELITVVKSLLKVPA
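system = RBBP9 protein | input = RBBP9 at 2.5 µM in dispensed solution, before mixing | measured by = fluorescence polarization (mP), excitation 525 nm, emission 598 nm | incubation = enzyme-compound preincubation 30 min, then probe labeling 45 min, 25 °C | buffer or medium = Tris-NaCl-Pluronic buffer, pH 8.0 | compound = single dose 7.94 µM | also added = FP-Rh probe, 375 nM dispensing solution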
HTRA1 inhibitor – HTRA1 serine protease inhibitors, primary screen, biochemical, fluorescence polarization, HTS; Q92743; inhibition, % at 5.96 µM; recombinant HTRA1, FP-rhodamine activity-based probe; 340,000 compounds, 0.5% hits; in the data active means inhibition above about 36%
Target sequence (Q92743 whole entry, looked up): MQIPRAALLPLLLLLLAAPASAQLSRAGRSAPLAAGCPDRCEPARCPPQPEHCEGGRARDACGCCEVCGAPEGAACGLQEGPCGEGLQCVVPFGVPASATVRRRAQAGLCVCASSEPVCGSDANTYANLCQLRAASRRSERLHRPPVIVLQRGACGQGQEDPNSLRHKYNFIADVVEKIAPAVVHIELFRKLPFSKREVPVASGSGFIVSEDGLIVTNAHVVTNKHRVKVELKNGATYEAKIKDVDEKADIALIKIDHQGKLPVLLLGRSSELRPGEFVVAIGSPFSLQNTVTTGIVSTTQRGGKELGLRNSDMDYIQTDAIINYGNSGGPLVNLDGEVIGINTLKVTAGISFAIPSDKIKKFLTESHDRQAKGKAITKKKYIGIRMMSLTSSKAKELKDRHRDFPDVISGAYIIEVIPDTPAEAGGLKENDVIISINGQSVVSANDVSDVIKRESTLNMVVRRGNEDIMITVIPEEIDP
SIAE inh – human SIAE inhibitors, primary screen, biochemical, fluorescence polarization, FP-Rh probe, 1536-well HTS; SIAE FP-Rh probe binding; inhibition, % at 9.66 µM; 370,000 compounds, 0.69% hits;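 active means inhibition above a cutoff: mean of compounds within the control limits plus 3 SD of those, cut at about 17% in these data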
ABHD4 confirm – ABHD4 inhibitors, retest, confirmation, biochemical, fluorescence polarization, mouse; shares compounds with mABHD4 FP; purified mABHD4, FP-Rh probe fluorescence polarization; inhibition, % at 8.92 µM; 1,800 compounds, 55% hits;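 active means mean inhibition across replicates above the hit cutoff set in the primary screen, cut at about 30% in these data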
Of the large screens only hits and unclear results are named; the others gave an inactive call (follow-up assays come after a bar, where shown).

NC(=O)c1c(N)[nH]c(C(=O)c2ccccc2)c1-c1ccccc1Cl	none (no result: RBBP9 inhibitor, HTRA1 inhibitor)
N#CC1=C(N)Oc2cc(N)ccc2C1c1ccccc1Cl (configuration not stated)	mABHD4 FP 30 (no result: RBBP9 inhibitor) | ABHD4 confirm inactive
O=S(=O)(c1ccc(Br)cc1Cl)N1CCN(CCO)CC1	none
CCCCOc1ccc(CSC(=N)N)cc1Cl	mABHD4 FP 38 | ABHD4 confirm inactive
C=CCN=C1NC(CCc2ccccc2)C(C(=O)OC)=C(C)N1C (configuration not stated)	none (no result: RBBP9 inhibitor, HTRA1 inhibitor)
COc1ccc(-n2c(SCC(=O)Nc3ccc(Oc4ccccc4)cc3)nnc2-c2ccc(C)cc2)cc1	none (no result: RBBP9 inhibitor, HTRA1 inhibitor)
O=C(O)C1CCN(S(=O)(=O)c2ccc3[nH]ccc3c2)CC1	mABHD4 FP 30 (no result: RBBP9 inhibitor) | ABHD4 confirm inactive
Nc1ccc(C(=O)Nc2ccc3c(O)cc(S(=O)(=O)O)cc3c2)cc1	mABHD4 FP 36 (no result: RBBP9 inhibitor) | ABHD4 confirm inactive
COc1ccc(CCNc2ncnc3cc(OC)c(OC)cc23)cc1OC	none
Cc1ccc(CN2CCN(/N=C/c3ccc(O)c(O)c3)CC2)cc1	mABHD4 FP 31 (no result: RBBP9 inhibitor) | ABHD4 confirm 54
COC(=O)[C@]1(Cc2ccccc2)NC=C(C(=O)c2ccccc2)[C@@H]1c1cccs1	none (no result: RBBP9 inhibitor, HTRA1 inhibitor)
CCCCCc1cccc2[nH]cc(-c3ccccc3)c12	none (no result: RBBP9 inhibitor, HTRA1 inhibitor)
CCOC(=O)NC1(NCC(C)C)Oc2ccccc2O1	mABHD4 FP 33 | ABHD4 confirm inactive
CCOC(=O)c1ccc(NC(=O)OC[C@@H]2CSCCS(=O)(=O)N2)cc1	none (no result: RBBP9 inhibitor, HTRA1 inhibitor)
CCOC(=O)CCCNC(=O)CSc1nnc(-c2ccccc2)c(-c2ccccc2)n1	none (no result: RBBP9 inhibitor)
Cc1ccccc1NS(=O)(=O)c1ccc(C(=O)NCCCN2CCOCC2)cc1	none (no result: RBBP9 inhibitor)
COc1cccc(-c2nnc(-c3ccc4ccccc4c3)o2)c1	none (no result: RBBP9 inhibitor)
O=C(NCCc1ccccc1)c1ccc2c(=O)[nH]c3c(C(=O)NCC4CCCO4)sc(=S)n3c2c1 (configuration not stated)	mABHD4 FP 50 (no result: RBBP9 inhibitor) | ABHD4 confirm 36
O=C(CSC1=NNC(c2ccccn2)S1)Nc1ccccc1 (configuration not stated)	mABHD4 FP 53 | ABHD4 confirm inactive
O=C(O)C(c1ccccc1)C1(O)CC2CCC1C2 (configuration not stated)	none (no result: RBBP9 inhibitor)
CCCCNc1c(-c2ccc(Sc3ccc(OC)cc3)cc2)nc2cc(C)ccn12	mABHD4 FP 39 (no result: RBBP9 inhibitor) | ABHD4 confirm 39
CC1(C)Cc2c(c(-c3ccco3)[nH]c(=O)c2C#N)CS1	mABHD4 FP 30 | ABHD4 confirm inactive
O=C(CSC1=NNC(c2ccccn2)S1)Nc1cccc(Cl)c1 (configuration not stated)	mABHD4 FP 36 (no result: HTRA1 inhibitor) | ABHD4 confirm inactive
COc1ccc(-c2nnn(CC(=O)N3CCN(c4ccc(F)cc4)CC3)n2)cc1	none
Cc1cccc(CN(C)C[C@H]2OCc3cnnn3CCCC(=O)N([C@@H](C)CO)C[C@@H]2C)c1	none (no result: RBBP9 inhibitor)
CCCCNc1c(-c2ccc(-c3ccc(C(C)=O)cc3)c(OC)c2)nc2cc(C)ccn12	mABHD4 FP 46 (no result: RBBP9 inhibitor) | ABHD4 confirm 56
O=C(N/N=C/c1c[nH]c2ccccc12)c1cccc(O)c1	none (no result: RBBP9 inhibitor)
CC(=O)c1ccc(N2CCN(C(=O)c3ccc4c(=O)[nH]c5c(C(=O)NC6CCCC6)sc(=S)n5c4c3)CC2)cc1	mABHD4 FP 34 (no result: RBBP9 inhibitor, HTRA1 inhibitor) | ABHD4 confirm inactive
O=C(Nc1ccc([N+](=O)[O-])cc1)Nc1cnccn1	none (no result: RBBP9 inhibitor)
Cc1ccc(S(=O)(=O)N2CCC(C(=O)O)CC2)cc1C(=O)O	none
O=C1C=CC(=O)c2c(O)c(N3CCN(CCO)CC3)c(Cl)c(O)c21	mABHD4 FP 35 (no result: RBBP9 inhibitor) | ABHD4 confirm 79
CCOC(=O)[C@@]12CCC3=C1N(CCC3)C(=O)[C@H](CC(=O)NCc1cccs1)C2	none (no result: RBBP9 inhibitor, HTRA1 inhibitor)
O=C(NCc1ccccc1)[C@@H]1CCCN1C(=O)[C@H]1CCCN1C(=O)c1ccccc1F	none (no result: RBBP9 inhibitor, HTRA1 inhibitor)
CCCN(CC(=O)Nc1ccccc1C)C(=O)c1ccc(N2CCCC(C)C2)c([N+](=O)[O-])c1 (configuration not stated)	none (no result: RBBP9 inhibitor)
COC(=O)C1CN(Cc2ccccc2)CCS(=O)(=O)N1Cc1cccc(Cl)c1 (configuration not stated)	none (no result: RBBP9 inhibitor, HTRA1 inhibitor)
Cc1ccc(NCc2ccccc2)cc1	none
Cc1csc(N=Cc2ccc([N+](=O)[O-])o2)n1	mABHD4 FP 30 (no result: RBBP9 inhibitor) | ABHD4 confirm inactive
O=C(c1ccccc1)N1CCN(c2ccc(NCc3ccc4c(c3)OCO4)cc2)CC1	none
CC1=C(CCN2CCN(C3CCCC3)C(CCO)C2)C(C)(C)CCC1 (configuration not stated)	mABHD4 FP 61 | ABHD4 confirm inactive
O=C(COC(=O)c1c2c(nc3ccccc13)/C(=C/c1ccco1)CC2)NC1CCCC1	mABHD4 FP 51, HTRA1 inhibitor 60, SIAE inh 27 | ABHD4 confirm inactive
CCOC(=O)C1Nc2ccccc2C2C(O)C(O)CC12 (configuration not stated)	mABHD4 FP 51 (no result: RBBP9 inhibitor) | ABHD4 confirm inactive
CCOC(=O)Cc1csc(NC(=O)Cn2c(=O)oc3ccccc32)n1	none
CCCCCOc1ccc(Br)cc1CSC(=N)N	mABHD4 FP 40 | ABHD4 confirm 49
COc1ccc(C(=O)Nc2cc3c(cc2C(=O)O)OCCCO3)c(OC)c1	mABHD4 FP 35 (no result: RBBP9 inhibitor) | ABHD4 confirm 55
C[C@H]1CN(CCc2ccccc2)C(=O)[C@@H]1CC(=O)Nc1ccc(Br)cc1	none (no result: RBBP9 inhibitor)
N#CC1=C(N)Oc2cc(N)ccc2C1c1ccc(Cl)cc1 (configuration not stated)	none (no result: RBBP9 inhibitor)
CCN(C[C@H]1N[C@@](C)(C(=O)OC)[C@H]2C(=O)N(Cc3ccccc3)C(=O)[C@@H]12)C(=O)c1ccc(C)cc1	none (no result: RBBP9 inhibitor)
O=C1c2ccccc2C(Nc2ccc3c(c2)OCO3)N1Cc1ccc2c(c1)OCO2 (configuration not stated)	none
COc1cc(C(=O)N/N=C/c2sc(N3CCOCC3)nc2-c2ccccc2)cc(OC)c1OC	none
Cc1ccc(NCc2cccc(B(O)O)c2)cc1	mABHD4 FP 59 (no result: RBBP9 inhibitor) | ABHD4 confirm 61
Cc1cc(-c2nc3cccnc3s2)ccc1NS(=O)(=O)c1cccs1	mABHD4 FP 46 | ABHD4 confirm inactive
COc1ccc2c(c1)CC/C(=C\Nc1ccc3c(c1)OCO3)C2=O	none
O=C(NCCc1ccc(Cl)cc1)c1ccc2c(=O)[nH]c3c(C(=O)NCC4CCCO4)sc(=S)n3c2c1 (configuration not stated)	mABHD4 FP 36 (no result: RBBP9 inhibitor, HTRA1 inhibitor) | ABHD4 confirm 33
O=C(Nc1nc2ccc(Cl)cc2s1)c1ccc(Br)o1	none
O=C1C(CCc2ccccc2)ON=C(c2cnccn2)N1Cc1ccc(F)cc1 (configuration not stated)	none (no result: RBBP9 inhibitor, HTRA1 inhibitor)
Cc1ccc(C)c(-c2nc3ccc(N)cc3[nH]2)c1	none
